Experimental data taken from ChEMBL document CHEMBL4689842, “EUbOPEN Chemogenomics Library wave 1” (2021).

System: HEK-293T
Assay: Multiplex assay against HEK293T;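 as to Population Tubulin-Different-Phenotype (%): share of the cells with healthy nuclei that show this phenotype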
Type: toxicity, cell-based
Conditions: human
Outline: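 Per cents of healthy-nucleus cells form the tubulin, mitochondrial-mass and membrane-permeability phenotype values. Live cells were stained at seeding with Hoechst33342, BioTracker Green Microtubule Cytoskeleton Dye, MitoTracker Red and Annexin V Alexa Fluor 680. After compound addition they were imaged on a CQ1 microscope at 37°C and 5% CO2, and CellPathfinder machine-learning gating split them into Hoechst high-intensity objects or normal cells, normal cells into healthy, pyknosed or fragmented nuclei, and pyknosed cells into mitotic or apoptotic.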

[1] = 12 h, 1 µM, compound concentration 1 uM, replicate 1
[2] = 12 h, 1 µM, compound concentration 1 uM, replicate 2
[3] = 12 h, 10 µM, compound concentration 10 uM, replicate 1
[4] = 12 h, 10 µM, compound concentration 10 uM, replicate 2
[5] = 24 h, 1 µM, compound concentration 1 uM, replicate 1
[6] = 24 h, 1 µM, compound concentration 1 uM, replicate 2
[7] = 24 h, 10 µM, compound concentration 10 uM, replicate 1
[8] = 24 h, 10 µM, compound concentration 10 uM, replicate 2
[9] = 48 h, 1 µM, compound concentration 1 uM, replicate 1
[10] = 48 h, 1 µM, compound concentration 1 uM, replicate 2
[11] = 48 h, 10 µM, compound concentration 10 uM, replicate 1
[12] = 48 h, 10 µM, compound concentration 10 uM, replicate 2

CCOC(=O)c1c(C)[nH]c2ccc3c(c12)CN1CCc2cc(OC)ccc2C1O3 (centres undefined)
Population Apoptotic (%) [1]: 61%
Population Fragmented Nuclei (%) [1]: 14%
Population Healthy Nuclei (%) [1]: 30%
Population Hoechst High Intensity Objects (%) [1]: 14%
Population Membrane Permeable-Phenotype (%) [1]: 1%
Population Mitochondria Different-Phenotype (%) [1]: 100%
Population Mitotic Cells (%) [1]: 38%
Population Normal (%) [1]: 85%
Population Pyknosed Nuclei (%) [1]: 54%
Total Cell Count [1]: 228
Population Apoptotic (%) [2]: 36%
Population Fragmented Nuclei (%) [2]: 4%
Population Healthy Nuclei (%) [2]: 28%
Population Hoechst High Intensity Objects (%) [2]: 5%
Population Membrane Permeable-Phenotype (%) [2]: 5%
Population Mitochondria Different-Phenotype (%) [2]: 88%
Population Mitotic Cells (%) [2]: 63%
Population Normal (%) [2]: 94%
Population Pyknosed Nuclei (%) [2]: 67%
Population Tubulin-Different-Phenotype (%) [2]: 86%
Total Cell Count [2]: 132
Population Apoptotic (%) [3]: 90%
Population Fragmented Nuclei (%) [3]: 12%
Population Hoechst High Intensity Objects (%) [3]: 20%
Population Membrane Permeable-Phenotype (%) [3]: 0%
Population Mitochondria Different-Phenotype (%) [3]: 100%
Population Mitotic Cells (%) [3]: 9%
Population Normal (%) [3]: 79%
Population Pyknosed Nuclei (%) [3]: 76%
Population Tubulin-Different-Phenotype (%) [3]: 95%
Total Cell Count [3]: 266
Population Apoptotic (%) [4]: 88%
Population Fragmented Nuclei (%) [4]: 5%
Population Healthy Nuclei (%) [4]: 10%
Population Hoechst High Intensity Objects (%) [4]: 12%
Population Membrane Permeable-Phenotype (%) [4]: 7%
Population Mitochondria Different-Phenotype (%) [4]: 92%
Population Mitotic Cells (%) [4]: 11%
Population Normal (%) [4]: 87%
Population Pyknosed Nuclei (%) [4]: 83%
Population Tubulin-Different-Phenotype (%) [4]: 92%
Total Cell Count [4]: 156
Population Apoptotic (%) [5]: 57%
Population Fragmented Nuclei (%) [5]: 17%
Population Healthy Nuclei (%) [5]: 47%
Population Hoechst High Intensity Objects (%) [5]: 7%
Population Membrane Permeable-Phenotype (%) [5]: 0%
Population Mitochondria Different-Phenotype (%) [5]: 94%
Population Mitotic Cells (%) [5]: 42%
Population Normal (%) [5]: 92%
Population Pyknosed Nuclei (%) [5]: 35%
Population Tubulin-Different-Phenotype (%) [5]: 80%
Total Cell Count [5]: 254
Population Apoptotic (%) [6]: 48%
Population Fragmented Nuclei (%) [6]: 3%
Population Healthy Nuclei (%) [6]: 45%
Population Hoechst High Intensity Objects (%) [6]: 3%
Population Membrane Permeable-Phenotype (%) [6]: 5%
Population Mitochondria Different-Phenotype (%) [6]: 91%
Population Mitotic Cells (%) [6]: 51%
Population Normal (%) [6]: 96%
Population Pyknosed Nuclei (%) [6]: 51%
Population Tubulin-Different-Phenotype (%) [6]: 86%
Total Cell Count [6]: 154
Population Apoptotic (%) [7]: 91%
Population Fragmented Nuclei (%) [7]: 15%
Population Healthy Nuclei (%) [7]: 8%
Population Hoechst High Intensity Objects (%) [7]: 22%
Population Membrane Permeable-Phenotype (%) [7]: 0%
Population Mitochondria Different-Phenotype (%) [7]: 94%
Population Mitotic Cells (%) [7]: 8%
Population Normal (%) [7]: 77%
Population Pyknosed Nuclei (%) [7]: 75%
Population Tubulin-Different-Phenotype (%) [7]: 94%
Total Cell Count [7]: 275
Population Apoptotic (%) [8]: 92%
Population Fragmented Nuclei (%) [8]: 6%
Population Healthy Nuclei (%) [8]: 9%
Population Hoechst High Intensity Objects (%) [8]: 16%
Population Mitochondria Different-Phenotype (%) [8]: 92%
Population Mitotic Cells (%) [8]: 7%
Population Normal (%) [8]: 83%
Population Pyknosed Nuclei (%) [8]: 84%
Population Tubulin-Different-Phenotype (%) [8]: 92%
Total Cell Count [8]: 158
Population Apoptotic (%) [9]: 52%
Population Fragmented Nuclei (%) [9]: 11%
Population Healthy Nuclei (%) [9]: 70%
Population Hoechst High Intensity Objects (%) [9]: 7%
Population Membrane Permeable-Phenotype (%) [9]: 1%
Population Mitochondria Different-Phenotype (%) [9]: 71%
Population Mitotic Cells (%) [9]: 47%
Population Normal (%) [9]: 92%
Population Pyknosed Nuclei (%) [9]: 17%
Population Tubulin-Different-Phenotype (%) [9]: 50%
Total Cell Count [9]: 354
Population Apoptotic (%) [10]: 36%
Population Fragmented Nuclei (%) [10]: 6%
Population Healthy Nuclei (%) [10]: 72%
Population Hoechst High Intensity Objects (%) [10]: 4%
Population Membrane Permeable-Phenotype (%) [10]: 2%
Population Mitochondria Different-Phenotype (%) [10]: 52%
Population Mitotic Cells (%) [10]: 63%
Population Normal (%) [10]: 95%
Population Pyknosed Nuclei (%) [10]: 21%
Population Tubulin-Different-Phenotype (%) [10]: 66%
Total Cell Count [10]: 226
Population Apoptotic (%) [11]: 80%
Population Fragmented Nuclei (%) [11]: 19%
Population Healthy Nuclei (%) [11]: 22%
Population Hoechst High Intensity Objects (%) [11]: 29%
Population Membrane Permeable-Phenotype (%) [11]: 0%
Population Mitochondria Different-Phenotype (%) [11]: 100%
Population Mitotic Cells (%) [11]: 19%
Population Normal (%) [11]: 70%
Population Pyknosed Nuclei (%) [11]: 58%
Population Tubulin-Different-Phenotype (%) [11]: 93%
Total Cell Count [11]: 290
Population Apoptotic (%) [12]: 93%
Population Fragmented Nuclei (%) [12]: 3%
Population Healthy Nuclei (%) [12]: 15%
Population Hoechst High Intensity Objects (%) [12]: 14%
Population Membrane Permeable-Phenotype (%) [12]: 5%
Population Mitochondria Different-Phenotype (%) [12]: 95%
Population Mitotic Cells (%) [12]: 6%
Population Normal (%) [12]: 85%
Population Pyknosed Nuclei (%) [12]: 80%
Population Tubulin-Different-Phenotype (%) [12]: 100%
Total Cell Count [12]: 148
